Several values for one entry are separate records, joined by “and”; a condition that tells them apart may be missing. Identical values can stand only once. Like-named read-outs stand apart in the source and are kept apart here. Blank lines part the entries; values can stand above or below the molecule they belong to. {FAM} = fluorescein (FAM) label
Experiments:
AGT [1] = biological target: T1, AGT (Homo sapiens, UniProt P16455); experiment: Sedimentation equilibrium analysis of AGT-DNA complexes; format: binding; settings: mean ± SEM for ≥3 determinations, 4°C
T1 sequence (P16455 with tags, fused parts or gaps limits assumed): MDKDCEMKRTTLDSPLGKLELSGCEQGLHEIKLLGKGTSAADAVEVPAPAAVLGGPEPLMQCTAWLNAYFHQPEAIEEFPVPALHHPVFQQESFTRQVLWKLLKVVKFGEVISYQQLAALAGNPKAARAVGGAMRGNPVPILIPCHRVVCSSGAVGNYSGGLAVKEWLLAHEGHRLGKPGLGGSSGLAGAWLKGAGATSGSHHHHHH

AGT [2] = biological target: T1, AGT; settings: AGT binding single-stranded DNA; for Hill coefficient (n) from anisotropy measurements / Hill coefficient (n) from intensity measurements: 4°C; for Ka from anisotropy measurements: apparent association constant
AGT [3] = biological target: T1, AGT; experiment: DNA alkyltransferase assay; format: biochemical
AGT [4] = biological target: T1, AGT; experiment: Binding of free dye to AGT detected by fluorescence anisotropy
Summary of the method: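 Each step equilibrated 1 h at 4°C before reading anisotropy, with emission intensity also recorded. Fractional saturation Y = (A − A0)/(Amax − A0), where A0 is dye without protein and Amax the saturated complex, plotted against AGT concentration.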

AGT [5] = biological target: T1, AGT; experiment: Mobility shift assay: inhibition of AGT DNA binding; settings: IC50 for inhibition of DNA binding
benzyl-AGT [6] = biological target: T2, benzyl-AGT (Homo sapiens, UniProt P16455, A204H/G205H/N207H/P202H/P203H/R206H); experiment: Binding of FAM to benzyl-AGT detected by fluorescence anisotropy
T2 sequence (P16455 with tags, fused parts or gaps): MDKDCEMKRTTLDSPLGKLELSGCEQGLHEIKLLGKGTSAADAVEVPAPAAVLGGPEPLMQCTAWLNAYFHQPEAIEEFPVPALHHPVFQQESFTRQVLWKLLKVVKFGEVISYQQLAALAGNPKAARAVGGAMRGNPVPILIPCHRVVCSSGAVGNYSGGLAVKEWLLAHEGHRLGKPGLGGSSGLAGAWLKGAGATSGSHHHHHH

benzyl-AGT [7] = biological target: T2, benzyl-AGT; experiment: Mobility shift titration of 32P-labeled 24-mer DNA with benzyl-AGT; format: binding; settings: AGT modified with O^6-benzylguanine
[8] = biological target: T3, O6-alkylguanine-DNA alkyltransferase (AGT, MGMT) (human, UniProt P16455 1-201); experiment: fluorescence anisotropy
[9] = biological target: T3, O6-alkylguanine-DNA alkyltransferase …; experiment: fluorescence anisotropy; remark: listed apart in the source
[10] = biological target: T3, O6-alkylguanine-DNA alkyltransferase …; experiment: fluorescence anisotropy; remark: listed apart in the source
[11] = biological target: T3, O6-alkylguanine-DNA alkyltransferase …; experiment: fluorescence anisotropy; remark: listed apart in the source

Molecule: 3′-(FAM)-26-mer Oligo F: 5′- AGTCAGTCAGTCAGTCAGTCAGTCAG(FAM) -3′ (DNA AGTCAGTCAGTCAGTCAGTCAGTCAG; DNA, 3' {FAM}, backbone not given here)
Stoichiometry of saturated AGT-DNA complex (AGT [1]): 6.38 ± 0.21 | Hill coefficient (n) from anisotropy measurements (AGT [2]): 2.13 ± 0.14 | Hill coefficient (n) from intensity measurements (AGT [2]): 3.33 ± 0.27 | Ka from anisotropy measurements (AGT [2]): 3.30 ± 0.12 × 10^5 M^−1

Molecule: 5′-(FAM)-26-mer Oligo F: 5′- (FAM)AGTCAGTCAGTCAGTCAGTCAGTCAG -3′ (DNA AGTCAGTCAGTCAGTCAGTCAGTCAG; DNA, 5' {FAM}, backbone not given here)
Stoichiometry of saturated AGT-DNA complex (AGT [1]): 6.59 ± 0.20 | Hill coefficient (n) from anisotropy measurements (AGT [2]): 2.02 ± 0.17 | Hill coefficient (n) from intensity measurements (AGT [2]): 2.92 ± 0.62 | Ka from anisotropy measurements (AGT [2]): 3.33 ± 0.15 × 10^5 M^−1

Molecule: Nc1nc2c(ncn2[C@@H]2O[C@H](COP(=O)(O)O)[C@@H](O)[C@H]2O)c(=O)[nH]1 [5′-GMP, guanosine 5′ monophosphate]
IC50 (AGT [3]): 34.6 µM

Molecule: O=S(=O)(O)c1cccc2c(-c3ccc(Nc4ccccc4)c4c(S(=O)(=O)O)cccc34)ccc(Nc3ccccc3)c12 [Bis-ANS, 4,4′-bis(phenylamino)-[1,1′-Binaphthalene]-5,5′-disulfonic acid]
Kd (AGT [4]): 33.1 µM | IC50 (AGT [3]): 48.6 µM

Kd (AGT [4]; Kd, apparent, from fluorescence anisotropy data, single-site (1:1) fit, unmodified AGT, 4°C, no DNA): 13 µM and 12.7 µM | IC50 (AGT [5]; duplex 24mer 0.17μM, AGT 3.9μM, 20°C): 76.3 µM | IC50 (AGT [5]; electrophoretic analysis, approximate value): ~76 µM | concentration sufficient to completely inhibit AGT activity (AGT [3]): 1.8 mM | Kd (benzyl-AGT [6]): 82.2 µM
Molecule: O=C(O)c1ccc(C(=O)O)c(-c2c3ccc(=O)cc-3oc3cc(O)ccc23)c1 [FAM, 6-Carboxyfluorescein]
apparent binding affinity K (Ka) (AGT [4]; fluorescence anisotropy, Eq. 5 with n = 1, 4°C): 7.84 ± 0.24 × 10^4 M^−1 and 7.8 × 10^4 M^−1

Molecule: Nc1nc(OCc2ccccc2)c2nc[nH]c2n1 [O^6-benzylguanine]
residual AGT activity in DNA repair after treatment (AGT [3]; AGT modified with O^6-benzylguanine (37°C, 50mM Tris, pH 7.6, 1mM EDTA, 5 mM DTT)): < 1% | DNA binding of treated AGT (benzyl-AGT [7]): fully-competent in DNA binding | apparent stoichiometry n of DNA binding (benzyl-AGT [7]; duplex 24mer DNA): 5.5 ± 0.2

Molecule: Cc1ccc2c(c1)sc(-c1ccc(N(C)C)cc1)[n+]2C [ThT, Thioflavin T]
IC50 (AGT [3]): 217 µM

Molecule: Unmodified 16-mer Oligo A: 5′- AGT CAG TCA GTC AGT C -3′ (DNA AGTCAGTCAGTCAGTC; unmodified DNA)
Stoichiometry of saturated AGT-DNA complex (AGT [1]): 3.86 ± 0.08

Molecule: Unmodified 26-mer: 5′- AGTCAGTCAGTCAGTCAGTCAGTCAG -3′ (DNA AGTCAGTCAGTCAGTCAGTCAGTCAG; unmodified DNA)
Stoichiometry of saturated AGT-DNA complex (AGT [1]): 5.89 ± 0.07

Molecule: AGTCAGTCAGTCAGTCAGTCAGTCAG (ssDNA) [5'-FAM-Oligo F]
Ka [8]: 333000 M⁻¹

Molecule: AGTCAGTCAGTCAGTC (ssDNA) [5'-FAM-Oligo A]
Ka [9]: 295000 M⁻¹

Molecule: AGTCAGTCAGTCAGTC (ssDNA) [3'-FAM-Oligo A]
Ka [10]: 282000 M⁻¹

Molecule: AGTCAGTCAGTCAGTCAGTCAGTCAG (ssDNA) [3'-FAM-Oligo F]
Ka [11]: 330000 M⁻¹
